# Legend:
# [1] = tested on: p53 phosphorylation in HepG2 and Huh7 cells; assay: Western blotting of p53 and phosphorylated p53; assay type: cell-based, human; conditions: 24 h; BB 0.6 and 1.2 µM; Vs 4.0 µM
# Method in brief: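 HepG2 and Huh7 cells were treated 24 h in RPMI with test compound (0.6 or 1.2 µM) or reference HDAC inhibitor (4.0 µM). Whole-cell extracts were made in SDS/deoxycholate/NP-40 buffer with protease inhibitors. Samples of 30 µg protein were run on 7.5% or 12% SDS-PAGE and blotted to PVDF. Blots were milk-blocked, given primary antibody overnight at 4°C, then HRP secondary (1:10,000) for 1 h. Tubulin served as loading control.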
# [2] = tested on: GLUT2 expression in HepG2 and Huh7 cells; assay: Western blotting of GLUT2; assay type: cell-based, human; conditions: Fig. S1
# HepG2 cells = assay: Glycolytic activity; assay type: cell-based, human; conditions: cell culture supernatant; Fig. S1
# Method in brief: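 Glucose remaining and lactate released into the cell culture supernatant were measured with a blood gas analyser.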
# HDAC1 = HDAC1 (Homo sapiens, UniProt Q13547); assay: Cell free fluorogenic HDAC assay; assay type: biochemical; conditions: IC50 and two-fold IC50 concentrations; control set to 100%
# [3] = cited from earlier work
# Sequence of HDAC1 (Q13547 whole entry): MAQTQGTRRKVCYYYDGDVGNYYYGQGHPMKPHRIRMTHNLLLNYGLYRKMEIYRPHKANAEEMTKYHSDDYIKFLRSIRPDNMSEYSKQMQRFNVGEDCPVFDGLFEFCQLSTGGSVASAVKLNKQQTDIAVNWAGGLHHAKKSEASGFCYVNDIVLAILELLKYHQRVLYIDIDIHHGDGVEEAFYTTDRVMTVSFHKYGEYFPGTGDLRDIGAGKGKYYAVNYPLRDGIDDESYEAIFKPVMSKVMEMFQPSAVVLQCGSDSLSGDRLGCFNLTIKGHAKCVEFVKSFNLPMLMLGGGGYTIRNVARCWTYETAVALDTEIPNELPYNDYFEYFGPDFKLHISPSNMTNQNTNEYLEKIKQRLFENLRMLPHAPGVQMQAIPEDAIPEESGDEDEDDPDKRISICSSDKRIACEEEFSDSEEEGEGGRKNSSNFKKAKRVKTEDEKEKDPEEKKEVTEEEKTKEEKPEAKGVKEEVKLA
effect on activity of HDAC1 (HDAC1),SMILES,phosphorylation of p53 [1],Protein expression levels of GLUT2 [2],"glycolytic activity (glucose consumption, lactate production) (HepG2 cells)",therapeutic concentration [3]
potent inhibitory effects,O=C(CCCCCCC(=O)Nc1ccccc1)NO [vorinostat],no increase in p53 phosphorylation,markedly reduced the expression of GLUT2,no such reduction in glycolytic activity could be observed,
,CNC(=O)c1cc(Oc2ccc(NC(=O)Nc3ccc(Cl)c(C(F)(F)F)c3)cc2)ccn1 [sorafenib],,,,~ 8 µM

# Source: PMC9097774 (International Journal of Oncology, 2022)
